A short description of data set [1]: Aqueous solubility in pH 5 acetate buffer. Format: physicochemical. An outline of the steps:
(§1)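 Excess solid equilibrated in 0.25 mL 0.1 M sodium acetate, pH 5.0, 25 °C, 24 h; filtered (0.22 μm); lactone and carboxylate forms separated by reverse-phase C-18 HPLC, mobile phase 40% organic/60% aqueous with 0.005 M tetrabutylammonium phosphate; quantified against calibration curves of standard peak areas.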

Data set [2] concerns Mus musculus. Nature of the data set: Delay in tumor growth in mice to 500% volume of day 1 relative to control at dose 100 mg/kg. The class given is functional. Put shortly:
(§2)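 Female nu/nu mice bearing subcutaneous flank HT-29 xenografts; single-bolus subcutaneous maximum tolerated dose first set in tumor-free mice by body weight loss, then split into three portions given over one day (N = 6); caliper volume = length × width²/2; T−C = difference in days for mean tumor volume to reach 500% of initial, treated vs controls.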

A short description of data set [3]: (§3) Concentration required to inhibit 50% growth of human colon carcinoma cell line (HT-29). The class given is functional, cell-based. Put shortly: (§4)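 MTT microculture tetrazolium assay; cells grown in α-MEM with 15% heat-inactivated FBS, glutamine, pyruvate, insulin, nonessential amino acids, gentamycin, 37 °C, 5% CO2; adhered overnight, exposed to compound 48 h then fresh medium 48 h; 0.17 nM to 10 μM, quadruplicate; 4 h MTT, DMSO extraction; four-parameter logistic fit, usually single curve.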

Data set [4] is described as follows: Aqueous solubility determined in pH 5 acetate buffer. Format: physicochemical. An outline of the steps: as §1
The test system of the next data set is SK-OV-3. Put plainly: Concentration required to inhibit 50% growth of human ovarian cancer cell line(SK-OV-3) was measured. The class given is functional, cell-based. Put shortly: as §4
Data set [5] concerns Mus musculus. Put plainly: Delay in tumor growth in mice to 500% volume of day 1 relative to control at dose 90 mg/kg. The class given is functional. Put shortly:
as §2

The subject of data set [6] is Mus musculus. Put plainly: Delay in tumor growth in mice to 500% volume of day 1 relative to control at dose 54 mg/kg. The class given is functional. An outline of the steps:
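Female nu/nu mice (18-24 g) with subcutaneous HT-29 flank xenografts, N = 6. Maximum tolerated single subcutaneous bolus first set by body weight loss in tumor-free nude mice. That dose was split into three portions given over one day. Tumor volume by calipers as length × width²/2. T−C is the delay, in days, for mean tumor volume to reach 500% of initial versus untreated controls.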

Data set [7] concerns Mus musculus. Put plainly: Delay in tumor growth in mice to 500% volume of day 1 relative to control at dose 200 mg/kg. Format: functional. An outline of the steps:
as §2

The subject of a further data set is HT-29. The description is as §3. The class given is functional, cell-based. Put shortly: as §4
Another data set relates to SK-VLB. Put plainly: Concentration required to inhibit 50% growth of vinblastine resistant ovarian cancer cell line(SKVLB). The class given is functional, cell-based. The note with it: Homo sapiens. An outline of the steps: as §4
The subject of data set [8] is Mus musculus. Put plainly: Delay in tumor growth in mice to 500% volume of day 1 relative to control at dose 120 mg/kg. The class given is functional. An outline of the steps: as §2
Data set [9] relates to Mus musculus. Put plainly: Delay in tumor growth in mice to 500% volume of day 1 relative to control at dose 25 mg/kg. The class given is functional. An outline of the steps: as §2
Data set [10] deals with Mus musculus. Put plainly: Delay in tumor growth in mice to 500% volume of day 1 relative to control at dose 146 mg/kg. Format: functional. An outline of the steps: as §2

pIC50: −log10 of the molar value. ≈ marks a conversion by molar mass, not a printed value.

For the compound `CCc1c2c(nc3c[n+](C)ccc13)-c1cc3c(c(=O)n1C2)COC(=O)[C@]3(O)CC.[I-]`, in data set [1], the solubility is more than 2500 µg/mL. Moreover, the T-C in the data set with Mus musculus [2] was 3.5 days.

With `CCc1c2c(nc3cnc(C(=N)N)cc13)-c1cc3c(c(=O)n1C2)COC(=O)[C@]3(O)CC`, the pIC50 in data set [3] was 6.51; in the data set with SK-OV-3, 7.15. Besides, the solubility in data set [4] was more than 3000 µg/mL. The compound also gave a T-C with Mus musculus [5] of 6 days.

With `CC[C@@]1(O)C(=O)OCc2c1cc1n(c2=O)Cc2cc3c(CN(C)C)c(O)ccc3nc2-1.Cl` [TOPOTECAN HYDROCHLORIDE], the solubility in data set [4] was determined as 3100 µg/mL. Further, the T-C in the data set on Mus musculus [6] was determined as 10.3 days.

In the data set with Mus musculus [7], `CC[C@@]1(O)C(=O)OCc2c1cc1n(c2=O)Cc2c-1nc1cnc(CN)cc1c2C` had a T-C of 3.4 days. The figures for the pIC50 with HT-29, with SK-VLB and in the data set on SK-OV-3 were 6.91, 7.38 and 7.77, respectively. This compound also had a solubility in [4] of 7200 µg/mL (≈ 18.3 mM).

The compound `CC[C@@]1(O)C(=O)OCc2c1cc1n(c2=O)Cc2c-1nc1c[n+]([O-])c(CN)cc1c2C` yielded a T-C in the data set on Mus musculus [8] of 5.3 days. The pIC50 in [3] was 6.14; with SK-OV-3, 7.18. For the same compound, the solubility in [4] is more than 3000 µg/mL.

Regarding `CCc1c2c(nc3cnc(C#N)cc13)-c1cc3c(c(=O)n1C2)COC(=O)[C@]3(O)CC`, the pIC50 in the data set with HT-29 is 7.77.

In the data set on HT-29, `CCOC(=O)c1cc2c(CC)c3c(nc2cn1)-c1cc2c(c(=O)n1C3)COC(=O)[C@]2(O)CC` gave a pIC50 of 7.59.

In [1], `CC[C@@]1(O)C(=O)OCc2c1cc1n(c2=O)Cc2cc3cc[n+]([O-])cc3nc2-1` came in with a solubility of 300 µg/mL (≈ 0.821 mM).

On to `CC[C@@]1(O)C(=O)OCc2c1cc1n(c2=O)Cc2c-1nc1cnc(C#CCN)cc1c2C`, for which the pIC50 in data set [3] was 6.45; in the data set on SK-OV-3, 6.61.

For `CC[C@@]1(O)C(=O)OCc2c1cc1n(c2=O)Cc2c-1nc1cnc(Br)cc1c2C`, the pIC50 was 9.00 with HT-29, 9.30 in the data set on SK-VLB and 9.00 in the data set with SK-OV-3.

Turning to `CCc1c2c(nc3cnc(Br)cc13)-c1cc3c(c(=O)n1C2)COC(=O)[C@]3(O)CC`, the pIC50 in the data set with HT-29 is 8.15.

For `CCc1c2c(nc3cnc(CN)cc13)-c1cc3c(c(=O)n1C2)COC(=O)[C@]3(O)CC`, the pIC50 in the data set on SK-VLB was 6.35; in the data set with SK-OV-3, 7.49.

As to `CCc1c2c(nc3cnccc13)-c1cc3c(c(=O)n1C2)COC(=O)[C@]3(O)CC`, the solubility in data set [1] stood at 10 µg/mL (≈ 0.0265 mM).

Consider `CCc1c2c(nc3cnc(C(=N)NO)cc13)-c1cc3c(c(=O)n1C2)COC(=O)[C@]3(O)CC`, for which the T-C with Mus musculus [9] stood at 15 days. Also, the values for the pIC50 (in data set [3]; in the data set with SK-OV-3) were 8.15 and 9.10, respectively. In [4], this compound returned a solubility of more than 3000 µg/mL.

The compound `CC[C@@]1(O)C(=O)OCc2c1cc1n(c2=O)Cc2cc3ccccc3nc2-1` [CAMPTOTHECIN] displayed a solubility in data set [1] of less than 5 µg/mL.

As for `CCc1c2c(nc3cnc(C#CCN)cc13)-c1cc3c(c(=O)n1C2)COC(=O)[C@]3(O)CC`, the T-C in the data set on Mus musculus [10] came out at 1.5 days. Further, the pIC50 in the data set with HT-29 is 6.45; with SK-VLB, 6.42; in the data set on SK-OV-3, 6.61. The compound further returned a solubility in [4] of 5700 µg/mL (≈ 13.2 mM).

As usually defined, the solubility is how much of the substance goes into solution per volume. By pIC50 is commonly meant the IC50 on a negative log10 scale, so that one unit is a factor of ten. A higher pIC50 goes with a small IC50.
